# Reference: PubChem BioAssay AID588831 (Broad Institute, 2011)
# The source made the active and inactive calls.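 Rule for the calls: active = compounds lowering dye-labelled HDL uptake whose fitted half-maximal concentration is at most double the top tested dose; inconclusive = flat fit with moderate inhibition, or an unreliable curve fit; inactive = the rest.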
# Target: Scavenger receptor class B member 1 (Mus musculus) (UniProt Q61009)
# Assay: reversibility of SR-BI HDL uptake inhibition, dose response, mechanism study for SR-BI HDL uptake inhibitor project, ldlA[mSR-BI] CHO cells, fluorescence, dry powder (AID 588831)
# Conditions: DiI-HDL uptake after washout
# Outline: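 Test system: SR-BI-overexpressing ldlA CHO cell line / Medium: Ham's F12 with 0.5% BSA, 25 mM HEPES pH 7.4 / Probe or stimulus: DiI-HDL at 10 µg/mL / Incubation: 2 h compound pretreatment at 37 °C, 3 h DiI-HDL uptake / Signal: cellular DiI fluorescence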
# Chain of Scavenger receptor class B member 1 (Mus musculus) (Q61009 whole entry, looked up): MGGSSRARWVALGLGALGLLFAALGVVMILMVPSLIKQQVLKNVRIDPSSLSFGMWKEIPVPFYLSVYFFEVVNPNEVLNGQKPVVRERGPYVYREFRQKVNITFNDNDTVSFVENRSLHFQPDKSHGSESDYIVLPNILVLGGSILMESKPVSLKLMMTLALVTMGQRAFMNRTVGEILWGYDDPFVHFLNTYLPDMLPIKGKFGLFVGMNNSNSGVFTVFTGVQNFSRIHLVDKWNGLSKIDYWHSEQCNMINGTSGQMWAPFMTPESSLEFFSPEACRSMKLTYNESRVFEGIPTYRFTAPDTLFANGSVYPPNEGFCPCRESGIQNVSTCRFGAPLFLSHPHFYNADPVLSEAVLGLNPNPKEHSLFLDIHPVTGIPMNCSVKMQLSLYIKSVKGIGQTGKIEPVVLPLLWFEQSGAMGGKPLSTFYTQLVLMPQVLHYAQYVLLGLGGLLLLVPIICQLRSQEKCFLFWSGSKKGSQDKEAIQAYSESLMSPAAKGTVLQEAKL
"activity change, negative = inhibition (at 35 µM (top of the series))",AC50,Structure (SMILES)
inactive,–,C[C@H](C(=O)NC1CCCC1)N(C(=O)Cn1nnc(-c2ccc3c(c2)OCO3)n1)C1CCCCC1
–,315 nM,COCC(=O)N1CCc2cc(-c3csc(NC(=O)c4cc(OC)cc(OC)c4)n3)ccc21
–,0.987 nM,CCCCCCC1CCC/C1=N\NC(N)=S (stereo not drawn)
